According to ChEMBL document CHEMBL4376826 (J Med Chem, 2020):
Converted amounts (≈) assume the structure as drawn. The source made the active and inactive calls. The rule behind the calls is not given here.

Columns and labels:
Cytochrome P450 1A2 [1] = biological target: T1, Cytochrome P450 1A2 (Homo sapiens, UniProt P05177); experiment: Inhibition of CYP1A2 in human liver microsomes; format: ADME
T1 sequence (P05177 whole entry): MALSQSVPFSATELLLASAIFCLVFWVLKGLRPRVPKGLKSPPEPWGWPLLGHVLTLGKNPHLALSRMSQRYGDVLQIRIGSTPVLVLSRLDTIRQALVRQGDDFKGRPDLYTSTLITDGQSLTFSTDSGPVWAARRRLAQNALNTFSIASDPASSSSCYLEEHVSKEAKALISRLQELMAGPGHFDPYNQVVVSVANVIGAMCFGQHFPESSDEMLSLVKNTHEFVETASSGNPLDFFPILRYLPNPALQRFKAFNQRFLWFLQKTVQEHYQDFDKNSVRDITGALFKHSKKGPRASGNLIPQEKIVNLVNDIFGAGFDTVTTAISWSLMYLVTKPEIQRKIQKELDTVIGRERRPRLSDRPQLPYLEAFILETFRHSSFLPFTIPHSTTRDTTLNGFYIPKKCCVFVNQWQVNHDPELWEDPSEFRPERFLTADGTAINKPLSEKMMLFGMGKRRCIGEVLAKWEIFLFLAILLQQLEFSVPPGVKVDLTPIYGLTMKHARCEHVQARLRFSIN

Rattus norvegicus [2] = experiment: Effect on total cytochrome P450 content in rat at 2000 mg/kg/day, po for 28 days; format: ADME, organism-based; settings: in vivo, 672 h
Summary of the method: (§1)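 Rats dosed 2000 mg/kg/day by oral gavage for 28 days; liver microsomes prepared, microsomal protein concentration and total P450 content measured.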

CYP2C8 = CYP2C8 (Homo sapiens, UniProt P10632); experiment: Drug metabolism assessed as human CYP2C8-mediated metabolism by measuring half life; format: ADME; settings: human CYP2C8 enzyme
Chain of CYP2C8 (P10632 whole entry): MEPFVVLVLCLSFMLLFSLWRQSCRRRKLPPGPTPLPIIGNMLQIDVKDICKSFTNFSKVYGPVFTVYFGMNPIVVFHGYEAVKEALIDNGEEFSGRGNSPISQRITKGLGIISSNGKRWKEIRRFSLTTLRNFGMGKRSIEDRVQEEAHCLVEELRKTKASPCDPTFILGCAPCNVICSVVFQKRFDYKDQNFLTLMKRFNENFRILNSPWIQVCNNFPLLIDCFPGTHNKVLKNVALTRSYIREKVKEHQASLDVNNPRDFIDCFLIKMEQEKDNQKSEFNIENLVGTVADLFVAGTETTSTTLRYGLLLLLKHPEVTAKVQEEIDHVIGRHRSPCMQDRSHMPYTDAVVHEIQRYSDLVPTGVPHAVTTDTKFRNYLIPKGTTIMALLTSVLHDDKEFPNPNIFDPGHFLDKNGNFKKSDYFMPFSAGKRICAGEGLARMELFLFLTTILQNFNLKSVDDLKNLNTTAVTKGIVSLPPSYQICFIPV

[3] = Effect on total cytochrome P450 content in minipig at 500 mg/kg/day, po for 39 weeks; format: ADME, organism-based, Sus scrofa domesticus; settings: pig, in vivo, 6552 h
CYP2D6 = CYP2D6 (Homo sapiens, UniProt P10635); experiment: Drug metabolism assessed as human CYP2D6-mediated metabolism by measuring half life; format: ADME; settings: human CYP2D6 enzyme
Chain of CYP2D6 (P10635 whole entry): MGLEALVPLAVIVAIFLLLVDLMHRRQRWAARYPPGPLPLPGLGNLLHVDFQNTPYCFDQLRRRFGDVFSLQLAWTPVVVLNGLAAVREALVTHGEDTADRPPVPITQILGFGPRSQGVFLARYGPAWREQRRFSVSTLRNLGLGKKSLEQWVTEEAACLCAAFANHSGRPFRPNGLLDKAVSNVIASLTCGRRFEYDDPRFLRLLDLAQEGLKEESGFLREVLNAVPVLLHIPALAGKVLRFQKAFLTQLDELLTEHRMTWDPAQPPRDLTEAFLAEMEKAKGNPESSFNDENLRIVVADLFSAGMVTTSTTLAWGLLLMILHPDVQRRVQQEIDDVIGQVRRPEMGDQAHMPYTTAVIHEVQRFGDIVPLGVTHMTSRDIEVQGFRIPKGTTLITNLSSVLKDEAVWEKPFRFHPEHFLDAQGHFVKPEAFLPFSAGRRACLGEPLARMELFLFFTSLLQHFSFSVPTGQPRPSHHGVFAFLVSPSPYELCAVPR

Cytochrome P450 2D6 [4] = biological target: T2, Cytochrome P450 2D6 (Homo sapiens, UniProt P10635); experiment: Drug metabolism assessed as human CYP2D6-mediated metabolism by measuring DHD3 formation; format: ADME; settings: recombinant enzyme
T2 sequence (P10635 whole entry): as above

Cytochrome P450 1A2 [5] = biological target: T1, Cytochrome P450 1A2; experiment: Drug metabolism assessed as human CYP1A2-mediated metabolism by measuring DHD3 formation; format: ADME; settings: recombinant enzyme
[6] = Intrinsic clearance in mouse liver S9 fraction; format: ADME, subcellular; settings: read-out: CLH
[7] = Intrinsic clearance in human liver microsomes in presence of CYP2B6 inhibitor Ticlopidine; format: ADME, Microsome; settings: with Ticlopidine (CYP2B6 inhibitor), read-out: CLH
[8] = Intrinsic clearance in human liver microsomes in presence of CYP2D6 inhibitor Quinidine; format: ADME, Microsome; settings: with Quinidine (CYP2D6 inhibitor), read-out: CLH
[9] = Intrinsic clearance in human liver microsomes; format: ADME, Microsome; settings: read-out: CLH
Cytochrome P450 2D6 [10] = biological target: T2, Cytochrome P450 2D6; experiment: Drug metabolism assessed as human CYP2D6-mediated metabolism by measuring DHD1 formation; format: ADME; settings: recombinant enzyme
[11] = system: UDP-glucuronosyltransferases (UGTs); experiment: Drug metabolism assessed as human UGT-mediated metabolism by measuring half life for DHD3 formation; format: ADME, protein assay
Cytochrome P450 2C9 = Cytochrome P450 2C9 (Homo sapiens, UniProt P11712); experiment: Drug metabolism assessed as human CYP2C9-mediated metabolism by measuring DHD3 formation; format: ADME; settings: recombinant enzyme
Chain of Cytochrome P450 2C9 (P11712 whole entry): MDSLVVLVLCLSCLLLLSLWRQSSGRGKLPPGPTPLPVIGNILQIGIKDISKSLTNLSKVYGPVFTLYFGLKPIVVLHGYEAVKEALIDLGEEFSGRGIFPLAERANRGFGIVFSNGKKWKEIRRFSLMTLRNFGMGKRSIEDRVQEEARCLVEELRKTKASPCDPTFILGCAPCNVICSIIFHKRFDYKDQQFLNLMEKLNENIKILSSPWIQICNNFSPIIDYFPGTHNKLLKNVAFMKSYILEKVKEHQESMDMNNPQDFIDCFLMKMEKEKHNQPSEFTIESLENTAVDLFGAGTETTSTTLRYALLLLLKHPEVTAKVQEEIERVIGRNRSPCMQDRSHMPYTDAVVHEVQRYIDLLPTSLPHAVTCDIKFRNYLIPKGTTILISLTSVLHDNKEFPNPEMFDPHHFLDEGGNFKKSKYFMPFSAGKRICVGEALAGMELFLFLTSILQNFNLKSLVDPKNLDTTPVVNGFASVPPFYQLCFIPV

Cytochrome P450 2C8 = Cytochrome P450 2C8 (Homo sapiens, UniProt P10632); experiment: Drug metabolism assessed as human CYP2C8-mediated metabolism by measuring DHD3 formation; format: ADME; settings: recombinant enzyme
Chain of Cytochrome P450 2C8 (P10632 whole entry): as the sequence (P10632 whole entry) above

[12] = Protein binding in mouse plasma assessed as bound fraction; format: ADME, cell-free; settings: read-out: PPB (converted)
Summary of the method: (§2)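 Binding measured in 100% plasma; reported as fraction bound.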

Rattus norvegicus [13] = experiment: Effect on microsomal protein concentrations in rat at 2000 mg/kg/day, po for 28 days; format: ADME, organism-based; settings: in vivo, 672 h; summary of the method: as §1
Cytochrome P450 1A1 = Cytochrome P450 1A1 (Homo sapiens, UniProt P04798); experiment: Drug metabolism assessed as human CYP1A1-mediated metabolism by measuring DHD3 formation; format: ADME; settings: recombinant enzyme
Chain of Cytochrome P450 1A1 (P04798 whole entry): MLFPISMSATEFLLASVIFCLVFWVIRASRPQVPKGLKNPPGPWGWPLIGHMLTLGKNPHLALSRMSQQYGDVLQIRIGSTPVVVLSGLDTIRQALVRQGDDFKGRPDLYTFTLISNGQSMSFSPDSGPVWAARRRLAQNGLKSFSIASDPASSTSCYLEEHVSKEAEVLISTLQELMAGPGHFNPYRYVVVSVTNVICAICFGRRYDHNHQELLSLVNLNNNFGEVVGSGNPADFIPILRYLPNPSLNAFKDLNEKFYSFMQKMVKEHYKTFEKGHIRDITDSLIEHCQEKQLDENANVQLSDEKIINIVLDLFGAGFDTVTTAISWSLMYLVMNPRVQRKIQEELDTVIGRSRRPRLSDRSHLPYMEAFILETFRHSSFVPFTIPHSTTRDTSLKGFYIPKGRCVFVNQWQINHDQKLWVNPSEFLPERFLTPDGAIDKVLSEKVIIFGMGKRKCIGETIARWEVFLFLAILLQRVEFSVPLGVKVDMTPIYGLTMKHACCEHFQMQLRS

[14] = Drug metabolism in rat plasma assessed as formation of O-glucuronide conjugate of aromatized diol at 2000 mg/kg, po dosed for 28 days; format: ADME, organism-based; settings: in vivo, 672 h
[15] = Effect on microsomal protein concentrations in minipig at 500 mg/kg/day, po for 39 weeks; format: ADME, organism-based, Sus scrofa domesticus; settings: pig, in vivo, 6552 h
CYP1A2 = CYP1A2 (Homo sapiens, UniProt P05177); experiment: Drug metabolism assessed as human CYP1A2-mediated metabolism by measuring half life; format: ADME; settings: human CYP1A2 enzyme
Cytochrome P450 2B6 [16] = biological target: T3, Cytochrome P450 2B6 (Homo sapiens, UniProt P20813); experiment: Drug metabolism assessed as human CYP2B6-mediated metabolism by measuring DHD1 formation; format: ADME; settings: recombinant enzyme
T3 sequence (P20813 whole entry): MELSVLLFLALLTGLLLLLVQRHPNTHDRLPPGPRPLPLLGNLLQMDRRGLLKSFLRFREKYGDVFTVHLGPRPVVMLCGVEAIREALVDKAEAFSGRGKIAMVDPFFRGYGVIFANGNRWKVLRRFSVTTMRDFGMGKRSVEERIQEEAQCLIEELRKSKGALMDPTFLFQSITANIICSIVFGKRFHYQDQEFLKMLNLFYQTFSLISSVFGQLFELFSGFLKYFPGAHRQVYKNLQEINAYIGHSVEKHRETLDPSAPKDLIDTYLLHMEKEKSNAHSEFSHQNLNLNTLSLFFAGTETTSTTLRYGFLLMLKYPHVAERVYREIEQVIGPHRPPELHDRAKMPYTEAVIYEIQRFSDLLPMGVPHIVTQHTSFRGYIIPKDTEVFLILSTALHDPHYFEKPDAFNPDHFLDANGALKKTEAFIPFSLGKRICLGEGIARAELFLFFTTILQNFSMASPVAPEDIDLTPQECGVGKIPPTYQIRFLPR

CYP1A1 = CYP1A1 (Homo sapiens, UniProt P04798); experiment: Drug metabolism assessed as human CYP1A1-mediated metabolism by measuring half life; format: ADME; settings: human CYP1A1 enzyme
Chain of CYP1A1 (P04798 whole entry): as the sequence (P04798 whole entry) above

[17] = Induction of CYP2B enzymes in male minipig assessed as increase in PROD enzyme activity at 500 mg/kg/day, po for 39 weeks relative to control; format: ADME, organism-based, Sus scrofa domesticus; settings: pig, in vivo, 6552 h
CYP2C9 = CYP2C9 (Homo sapiens, UniProt P11712); experiment: Drug metabolism assessed as human CYP2C9-mediated metabolism by measuring half life; format: ADME; settings: human CYP2C9 enzyme
Chain of CYP2C9 (P11712 whole entry): as the sequence (P11712 whole entry) above

[18] = Permeability at pH 7.4 by PAMPA; format: ADME; settings: read-out: permeability
[19] = Drug level in rat plasma at 2000 mg/kg, po measured after 24 hrs; format: ADME, organism-based; settings: in vivo
[20] = Half life in human liver S9 fraction; format: ADME, subcellular
Summary of the method: (§3)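 Metabolic stability of the dihydrodiols measured in vitro with mouse and human liver S9 fractions and with mouse and human hepatocytes; half-life from substrate depletion.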

Cytochrome P450 3A4 = Cytochrome P450 3A4 (Homo sapiens, UniProt P08684); experiment: Drug metabolism assessed as human CYP3A4-mediated metabolism by measuring DHD3 formation; format: ADME; settings: recombinant enzyme
Chain of Cytochrome P450 3A4 (P08684 whole entry): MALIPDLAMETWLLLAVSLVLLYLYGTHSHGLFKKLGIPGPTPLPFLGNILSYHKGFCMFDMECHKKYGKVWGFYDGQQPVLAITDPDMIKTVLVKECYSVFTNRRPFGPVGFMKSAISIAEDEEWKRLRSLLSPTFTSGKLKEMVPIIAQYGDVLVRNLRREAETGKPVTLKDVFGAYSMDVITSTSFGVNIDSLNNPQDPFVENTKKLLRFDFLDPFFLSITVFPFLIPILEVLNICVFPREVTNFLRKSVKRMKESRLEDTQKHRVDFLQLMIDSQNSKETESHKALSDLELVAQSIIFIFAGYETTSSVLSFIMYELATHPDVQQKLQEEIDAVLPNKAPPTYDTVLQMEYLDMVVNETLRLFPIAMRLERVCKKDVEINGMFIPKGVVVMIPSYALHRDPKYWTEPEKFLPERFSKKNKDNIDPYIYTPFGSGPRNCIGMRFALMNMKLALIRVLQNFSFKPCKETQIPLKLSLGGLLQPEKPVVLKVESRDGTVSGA

Homo sapiens = species: Homo sapiens; experiment: Substrate activity at MDR4 (unknown origin)
[21] = Induction of CYP3A enzymes in minipig assessed as increase in testosterone hydroxylase activity at 500 mg/kg/day, po for 39 weeks relative to control; format: ADME, organism-based, Sus scrofa domesticus; settings: pig, in vivo, 6552 h
[22] = Induction of CYP1A1/2 enzymes in male minipig assessed as increase in EROD enzyme activity at 500 mg/kg/day, po for 39 weeks relative to control; format: ADME, organism-based, Sus scrofa domesticus; settings: pig, in vivo, 6552 h
[23] = Protein binding in human plasma assessed as bound fraction; format: ADME, cell-free; settings: read-out: PPB (converted); summary of the method: as §2
Cytochrome P450 2B6 [24] = biological target: T3, Cytochrome P450 2B6; experiment: Drug metabolism assessed as human CYP2B6-mediated metabolism by measuring DHD3 formation; format: ADME; settings: recombinant enzyme
[25] = Intrinsic clearance in human liver S9 fraction; format: ADME, subcellular; settings: read-out: CLH
[26] = Induction of CYP2E1 enzymes in minipig assessed as increase in 11-hydroxylase activity at 500 mg/kg/day, po for 39 weeks relative to control; format: ADME, organism-based, Sus scrofa domesticus; settings: pig, in vivo, 6552 h
Cytochrome P450 2C19 = Cytochrome P450 2C19 (Homo sapiens, UniProt P33261); experiment: Drug metabolism assessed as human CYP2C19-mediated metabolism by measuring DHD3 formation; format: ADME; settings: recombinant enzyme
Chain of Cytochrome P450 2C19 (P33261 whole entry): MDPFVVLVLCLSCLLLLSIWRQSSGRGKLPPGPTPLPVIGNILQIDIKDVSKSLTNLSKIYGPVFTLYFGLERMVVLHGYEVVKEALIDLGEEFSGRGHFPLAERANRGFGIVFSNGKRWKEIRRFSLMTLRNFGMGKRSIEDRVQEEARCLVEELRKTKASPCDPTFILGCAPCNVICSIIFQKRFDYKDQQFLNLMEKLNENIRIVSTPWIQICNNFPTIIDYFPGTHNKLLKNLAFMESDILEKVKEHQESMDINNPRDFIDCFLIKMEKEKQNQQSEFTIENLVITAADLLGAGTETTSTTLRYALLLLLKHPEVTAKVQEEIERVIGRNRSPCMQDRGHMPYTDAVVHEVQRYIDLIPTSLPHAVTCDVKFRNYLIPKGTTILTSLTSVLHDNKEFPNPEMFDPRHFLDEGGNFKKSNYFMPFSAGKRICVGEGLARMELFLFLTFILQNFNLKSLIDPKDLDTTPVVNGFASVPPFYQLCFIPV

[27] = Half life in mouse liver S9 fraction; format: ADME, subcellular; summary of the method: as §3
[28] = Drug metabolism in beta-naphthoflavone/phenobarbital-induced rat liver S9 fraction assessed as compound-D2 formation at 100 ug/ml in presence of NADPH measured after 4 hrs by UV-Vis spectroscopy; format: ADME, subcellular; settings: s9, 4 h
[29] = Induction of CYP4A enzymes in minipig assessed as increase in 12-hydroxylase activity at 500 mg/kg/day, po for 39 weeks relative to control; format: ADME, organism-based, Sus scrofa domesticus; settings: pig, in vivo, 6552 h
[30] = Kinetic aqueous solubility of the compound; format: physicochemical; settings: buffer; read-out: Kinetic_solubility
CYP2B6 = CYP2B6 (Homo sapiens, UniProt P20813); experiment: Drug metabolism assessed as human CYP2B6-mediated metabolism by measuring half life; format: ADME; settings: human CYP2B6 enzyme
Chain of CYP2B6 (P20813 whole entry): as the sequence (P20813 whole entry) above

[31] = Drug metabolism in beta-naphthoflavone/phenobarbital-induced rat liver S9 fraction assessed as compound-D1 formation at 100 ug/ml in presence of NADPH measured after 4 hrs by UV-Vis spectroscopy; format: ADME, subcellular; settings: s9, 4 h
CYP3A4 = CYP3A4 (Homo sapiens, UniProt P08684); experiment: Drug metabolism assessed as human CYP3A4-mediated metabolism by measuring half life; format: ADME; settings: human CYP3A4 enzyme
Chain of CYP3A4 (P08684 whole entry): as the sequence (P08684 whole entry) above

[32] = Intrinsic clearance in human liver microsomes in presence of CYP1A inhibitor alpha-naphthoflavone; format: ADME, Microsome; settings: with alpha-naphthoflavone (CYP1A inhibitor), read-out: CLH
Cytochrome P450 1A2 [33] = biological target: T1, Cytochrome P450 1A2; experiment: Drug metabolism assessed as human CYP1A2-mediated metabolism by measuring DHD1 formation; format: ADME; settings: recombinant enzyme
[34] = Drug metabolism in rat plasma assessed as formation of glucuronide conjugate of dihydrodiol at 2000 mg/kg, po dosed for 28 days; format: ADME, organism-based; settings: in vivo, 672 h
[35] = Drug metabolism in human liver microsomes assessed as metabolite retention time incubation for 45 mins; format: ADME, Microsome; settings: 0.75 h
Summary of the method: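 Incubation of substrate in pooled male and female human liver microsomes for 45 min; parent and metabolite resolved by LC-MS, metabolite identified by retention time and [M+H]+ ion.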

CYP2C19 = CYP2C19 (Homo sapiens, UniProt P33261); experiment: Drug metabolism assessed as human CYP2C19-mediated metabolism by measuring half life; format: ADME; settings: human CYP2C19 enzyme
Chain of CYP2C19 (P33261 whole entry): as the sequence (P33261 whole entry) above

CCS(=O)(=O)c1ccc2oc(-c3ccc4ccccc4c3)nc2c1 [EZUTROMID]
IC50 (Cytochrome P450 1A2 [1]): 5.4 µM | Activity (Rattus norvegicus [2]): Non-Toxic | half-life (CYP2C8): ≥ 3 h | Activity [3]: Non-Toxic | half-life (CYP2D6): ≥ 3 h | Drug metabolism (Cytochrome P450 2D6 [4]): Metabolite_Notdetected | Drug metabolism (Cytochrome P450 1A2 [5]): Metabolite_Notdetected | microsomal CLint [6]: 19 µL/min/mg | microsomal CLint [7]: 21.4 µL/min/mg | microsomal CLint [8]: 35.1 µL/min/mg | microsomal CLint [9]: 50.7 µL/min/mg | Drug metabolism (Cytochrome P450 2D6 [10]): Metabolite_Detected | t1/2 [11]: > 4 h | Drug metabolism (Cytochrome P450 2C9): Metabolite_Notdetected | Drug metabolism (Cytochrome P450 2C8): Metabolite_Notdetected | fraction unbound [12]: 0.005 | Activity (Rattus norvegicus [13]): Non-Toxic | Drug metabolism (Cytochrome P450 1A1): Metabolite_Notdetected | Drug metabolism [14]: Metabolite_Detected | Activity [15]: Non-Toxic | half-life (CYP1A2): 2.62 min | Drug metabolism (Cytochrome P450 2B6 [16]): Metabolite_Detected | half-life (CYP1A1): 2.16 min | Activity [17]: Not Active | half-life (CYP2C9): ≥ 3 h | Papp [18]: 9.5 ×10⁻⁶ cm/s | Drug uptake [19]: 38 to 89% | half-life [20]: 1.68 h | Drug metabolism (Cytochrome P450 3A4): Metabolite_Notdetected | Activity (Homo sapiens): inactive | Activity [21]: Not Active | Activity [22]: Not Active | fraction unbound [23]: 0.01 | Drug metabolism (Cytochrome P450 2B6 [24]): Metabolite_Notdetected | microsomal CLint [25]: 14 µL/min/mg | Activity [26]: Not Active | Drug metabolism (Cytochrome P450 2C19): Metabolite_Notdetected | half-life [27]: 1.23 h | Drug metabolism [28]: Metabolite_Detected | Activity [29]: Not Active | solubility kinetic [30]: 1 to 2 µM (≈ 0.337 to 0.675 µg/mL) | half-life (CYP2B6): ≥ 3 h | Drug metabolism [31]: Metabolite_Detected | half-life (CYP3A4): ≥ 3 h | microsomal CLint [32]: 5.06 µL/min/mg | Drug metabolism (Cytochrome P450 1A2 [33]): Metabolite_Detected | Drug metabolism [34]: Metabolite_Detected | Retention_time [35]: 5.7 min | half-life (CYP2C19): ≥ 3 h
